Source: PubChem BioAssay
RGS4 pot: RGS4 potentiation or activation | HEK293 M3R/inducible RGS4, carbachol calcium flux Fluo4; hits give low values | B-score at 10 µM | 310,000 tested, 0.92% active;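 active = B-score of the integrated calcium signal more than 4 SD below the library mean, with starting fluorescence not abnormally high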;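 note: negative B-score means reduced calcium response which marks RGS4 activation or potentiation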
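Assay system: Inducible-RGS4 HEK293 cells carrying M3 receptor | Schedule: Compound preincubation 20 min at room temperature before agonist | Signal: Kinetic calcium fluorescence imaging with Fluo4-AM dye, 2 µM | Read-out basis: B score from integrated fluorescence ratio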
MrgX1 PAM: allosterically activates human MrgX1 receptor signaling. 310,000 tested, 0.63% active. B-score at 10 µM. Q96LB2. MrgX1-HEK293, Fluo-4 calcium flux, FDSS; hits give high values;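 active = plate-corrected calcium response at least 3 library SD above typical, normal starting fluorescence, not activating the receptor alone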;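 note: compound read alongside a low EC10 to EC30 dose of BAM8-22 agonist; peak minus trough fluorescence over baseline measured at the second addition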
Target sequence (Q96LB2 whole entry, looked up): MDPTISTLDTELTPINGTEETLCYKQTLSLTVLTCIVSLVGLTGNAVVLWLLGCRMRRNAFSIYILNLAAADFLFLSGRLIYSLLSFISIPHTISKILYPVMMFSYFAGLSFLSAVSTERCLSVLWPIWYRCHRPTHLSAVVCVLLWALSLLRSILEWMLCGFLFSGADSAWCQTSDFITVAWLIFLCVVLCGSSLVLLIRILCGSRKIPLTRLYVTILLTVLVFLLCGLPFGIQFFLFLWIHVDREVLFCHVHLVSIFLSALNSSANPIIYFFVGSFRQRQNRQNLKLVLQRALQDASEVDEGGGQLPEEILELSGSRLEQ
MrgX1 antagonist: antagonists of human MrgX1 receptor; 310,000 tested, 1.3% active; MRGX1-HEK293 calcium flux, Fluo-4, BAM8-22 antagonism; hits give low values; B-score at 10 µM; Q96LB2;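 active = calcium-response B-score plate-corrected more than 3 library SD below zero, starting fluorescence within 5 deviations, no agonist response on first addition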;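 note: peak minus trough fluorescence over baseline after final BAM8-22 challenge near maximal dose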
RGS4 block: inhibitors of human RGS4. HEK293 M3R/RGS4 inducible, Fluo-4 calcium flux; hits give high values; triggered by carbachol at its EC20. B-score at 10 µM. 310,000 tested, 0.45% active;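 active = B-score, a plate-corrected calcium signal, over three deviations above library mean, with baseline fluorescence within five deviations of library mean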;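 note: RGS4 expression induced by doxycycline in cells with stable M3 receptor; B-score is computed from the integrated fluorescence ratio over baseline after carbachol; higher B-score means a larger calcium signal and so more RGS4 inhibition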
Target sequence (P49798 whole entry, looked up): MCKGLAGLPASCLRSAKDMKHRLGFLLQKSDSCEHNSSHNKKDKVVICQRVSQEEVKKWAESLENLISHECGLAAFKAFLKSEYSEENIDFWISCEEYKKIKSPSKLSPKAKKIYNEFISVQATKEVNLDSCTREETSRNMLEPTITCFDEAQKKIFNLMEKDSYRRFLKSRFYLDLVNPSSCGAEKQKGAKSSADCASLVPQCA
MrgX1 agonist: agonists of human MrgX1 receptor; Q96LB2; MrgX1-HEK293 cells, Fluo-4 calcium fluorescence, agonist mode; hits give high values; B-score at 10 µM; 310,000 tested, 0.44% active; AID 588627;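 active = calcium response B-score plate-corrected fluorescence ratio at least 3 library SD, with starting fluorescence B-score inside 5 SD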
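System – MrgX1-expressing HEK293 cells · Incubation – cells plated overnight, dye loaded 0.5 h 37 °C, 0.5 h room temperature · Technique – kinetic Fluo-4 NW fluorescence of intracellular calcium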
RGS4 act valid: confirmation of RGS4 activators; shares compounds with RGS4 pot; HEK293 M3R/RGS4 inducible, carbachol calcium flux Fluo4; inhibition, % at 10 µM; 1,100 tested, 89% active; AID 602282;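 active = inhibition above 3 SD of the buffer control wells, cut at about 41% in these data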;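 note: signal is the integrated peak-minus-minimum Fluo4 fluorescence over baseline ratio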
M3R Ca counter: counter-screen for RGS4 activators: effect in non-induced cells. shares compounds with RGS4 pot. HEK293 M3R non-induced RGS4, Fluo4 calcium flux; after carbachol challenge at its EC90. inhibition, % at 10 µM. 1,100 tested, 82% active. AID 602283;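 active = inhibition exceeding 3 SD of buffer-only control wells, cut at about 26% in these data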;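 note: percent drop in integrated peak-minus-baseline over baseline Fluo4 ratio after carbachol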
Of the large screens only hits and unclear results are named; the others gave an inactive call (follow-up assays come after a bar, where shown). In the library only some 3.5% were active in any assay of this set; here they are far more common.

O=C(CCN1CCOCC1)N1c2ccccc2Sc2ccc(Cl)cc21	RGS4 pot -8.94 | RGS4 act valid 92.0 | M3R Ca counter 89.8
CNC(=O)C1CC(=O)N(Cc2ccc3c(c2)OCO3)C(=Nc2ccc(OC)cc2)S1 (stereo unspecified)	RGS4 pot -11 | RGS4 act valid inactive | M3R Ca counter inactive
COc1ccc(-c2csc(NC(=O)CSc3nc(C)cs3)n2)cc1	none
COc1cc(CN2CCN(C(c3ccccc3)c3ccccc3)CC2)cc(OC)c1OC	RGS4 pot -8.93 | RGS4 act valid 86.0 | M3R Ca counter 30.3
COCCNCC(=O)N1c2ccccc2Sc2ccccc21	RGS4 pot -9.5 | RGS4 act valid 94 | M3R Ca counter 41
C(=N\Nc1ncnc2nc[nH]c12)/c1cccs1	none
COC(C#CCCN(C)C)(c1ccccc1)c1ccccc1	RGS4 pot -8.41 | RGS4 act valid 92.5 | M3R Ca counter 96.3
O=C(Nc1ccc2c(c1)OCCO2)c1cccc2nc3ccccc3nc12	RGS4 pot -9.28 | RGS4 act valid 85.5 | M3R Ca counter 52.3
O=C(NCCNc1ccc(Cl)cc1[N+](=O)[O-])c1cccnc1	none
Cc1cc(C)c(S(=O)(=O)Nc2ccc3c(c2)CCC3)c(C)c1	RGS4 pot -10 | RGS4 act valid 92 | M3R Ca counter 74
COc1ccc2[nH]cc(CCNC(C)=O)c2c1	none
O=C(NCC1CCN(c2ccc(S(=O)(=O)N3CCOCC3)cc2)CC1)c1ccc(Cl)cc1	RGS4 pot -10.8 | RGS4 act valid 92.5 | M3R Ca counter 80.8
O=C1NC(c2ccccc2)=C(c2ccc3ccccc3n2)C(c2ccccc2)N1 (stereo unspecified)	none
Cn1c(Cc2ccc(Cl)cc2)nnc1SCC(=O)NC1CC1	none
COc1cccc(-c2nn(-c3ccc(C)cc3)cc2C(=O)N2CCc3cc(OC)c(OC)cc3C2)c1	RGS4 pot -9.2 | RGS4 act valid 45.0 | M3R Ca counter inactive
CCN1CCCC1CNCc1cccc(OC)c1OCc1ccccc1 (stereo unspecified)	none
CC1CC(OC(=O)C(O)c2ccccc2)CC(C)(C)N1C (stereo unspecified)	RGS4 pot -10 | RGS4 act valid 77 | M3R Ca counter 38
COc1ccc(CNC(=O)CN(C(=O)CCC(=O)Nc2nccs2)c2cccc(C)c2)cc1	none
CC(C)Sc1nc2sccc2c(=O)n1-c1ccccc1	none
Cc1scc(-c2n[nH]c(=S)n2Cc2ccccc2)c1C	RGS4 pot -7.62 | RGS4 act valid 73.5 | M3R Ca counter 83.8
Cc1ccc(N(C(=O)c2csnn2)C(C(=O)NC2CCCCC2)c2ccco2)cc1 (stereo unspecified)	none
O=C1ON=C(c2ccccc2)/C1=C\c1ccco1	none
CCCCCCCCOC(=O)C1=C(C)Nc2nnnn2C1c1cccs1 (stereo unspecified)	RGS4 pot -10.7 | RGS4 act valid 90.0 | M3R Ca counter 75.3
Cc1ccc(S(=O)(=O)n2c(N)nc3ccccc32)cc1	RGS4 pot -7.77 | RGS4 act valid 91.5 | M3R Ca counter 96.3
COc1ccccc1NC(=S)N/N=C/c1cccc(C)c1	none
CC1Cc2ccccc2N1C(=O)COC(=O)c1c2c(nc3ccccc13)CCCCC2 (stereo unspecified)	RGS4 pot -9 | RGS4 act valid 88 | M3R Ca counter 84
Fc1ccc(-n2nnnc2-c2cnc(-c3cccs3)nc2C(F)(F)F)cc1	RGS4 pot -9.72 | RGS4 act valid 73.5 | M3R Ca counter 44.3
Cc1ccc(C)c2nc3sc(C(=O)O)cc3cc12	none
COc1ccc(N2CCN(C(=O)c3ccccc3N(C)S(=O)(=O)c3ccc(C)cc3)CC2)cc1	none
COc1ccc(-c2[nH]ncc2/C=N\NC(=O)c2ccc(Br)o2)cc1OC	none
Cc1ccc(NC(=O)CNC(=O)c2ccco2)cc1	none
COc1ccc(NC(=O)c2ccc3ccccc3n2)cc1S(=O)(=O)N1CCCCC1	RGS4 pot -8.62 | RGS4 act valid 92.0 | M3R Ca counter 49.3
O=C(COC(=O)c1ccccc1C(=O)OCC(=O)NCCc1c[nH]c2ccccc12)NCCc1c[nH]c2ccccc12	none
CC(C)(C)c1ccc(OCC(=O)N/N=C/c2ccsc2)cc1	none
COc1ccc(N(C(=O)Nc2ccc(Cl)cc2)C2=NCCC2)cc1	RGS4 pot -10 | RGS4 act valid 78 | M3R Ca counter 38
Cc1cc(OCC(=O)Nc2ccc(S(=O)(=O)N3CCN(C)CC3)cc2)ccc1Cl	RGS4 pot -8.3 | RGS4 act valid inactive | M3R Ca counter inactive
C=CCSC(=C(C#N)C#N)c1cc2c([nH]1)CCCC2	RGS4 pot -9.2 | RGS4 act valid 89.5 | M3R Ca counter 31.8
COc1ccc2[nH]c(=O)c(-c3nnn(-c4ccc(Cl)c(Cl)c4)n3)cc2c1	none
CNC(=S)N(Cc1cc2cc(C)ccc2n2nnnc12)CC(C)(C)CN(C)C	none
O=C(NCCN1CCOCC1)N1c2ccccc2Sc2ccccc21	RGS4 pot -10.6 | RGS4 act valid 83.0 | M3R Ca counter 54.3
Cc1c(CC(=O)N2CCC(C(N)=O)CC2)c(=O)oc2cc3c(cc12)CCC1(CCCCC1)O3	RGS4 pot -8.9 | RGS4 act valid 92.5 | M3R Ca counter 78.3
COc1ccccc1OCC(=O)NCC1CCCN(Cc2cnn(C(C)C)c2)C1 (stereo unspecified)	none
CC1CCCN1CC#CC(O)(c1ccccc1)c1ccccc1 (stereo unspecified)	RGS4 pot -7.9 | RGS4 act valid 90 | M3R Ca counter 92
COc1cc(/C=C2/C(=O)N(c3ccc(Br)cc3)N=C2C)cc([N+](=O)[O-])c1O	none
O=C(Cc1cccs1)Nc1ccc(S(=O)(=O)N2CCCCC2)cc1	none (no result: RGS4 pot, RGS4 block)
Cc1cccc2cc3c(N)c(C#N)sc3nc12	none
C[n+]1c2n(c3ccccc31)N=C(c1cc(C(C)(C)C)c(O)c(C(C)(C)C)c1)CS2	RGS4 pot -13.4, MrgX1 antagonist -8.65 | RGS4 act valid 94.5 | M3R Ca counter 82.8
CCOC(=O)c1c(NC(C)=O)sc2c(OCC(O)CNC(C)(C)C)c(Br)ccc12 (stereo unspecified)	RGS4 pot -10.3 | RGS4 act valid 94.0 | M3R Ca counter 94.3
C=CCSc1nc2ccccc2n1C(=O)/C=C/c1cc(OC)c(OC)c(OC)c1	none
Cc1cccc[n+]1CC(=O)N1c2ccccc2Sc2ccccc21	RGS4 pot -14 | RGS4 act valid 92 | M3R Ca counter 87
Cc1cc2oc(=O)c(CC(=O)NCCCN(C)C)c(C)c2c2occ(C(C)(C)C)c12	RGS4 pot -7.9 | RGS4 act valid 90 | M3R Ca counter 51
Cc1ccc(C)c(OCC(=O)N2CCc3ccccc3C2)c1	RGS4 pot -7.7 | RGS4 act valid 56 | M3R Ca counter 84
